By Ki is commonly meant a measure of affinity in units of concentration, obtained from inhibition or displacement. A lower Ki goes with tighter binding.

The target in experiment [1] is T1, Neuropeptide Y receptor type 1 (Homo sapiens, UniProt P25929).
T1 sequence (P25929 whole entry): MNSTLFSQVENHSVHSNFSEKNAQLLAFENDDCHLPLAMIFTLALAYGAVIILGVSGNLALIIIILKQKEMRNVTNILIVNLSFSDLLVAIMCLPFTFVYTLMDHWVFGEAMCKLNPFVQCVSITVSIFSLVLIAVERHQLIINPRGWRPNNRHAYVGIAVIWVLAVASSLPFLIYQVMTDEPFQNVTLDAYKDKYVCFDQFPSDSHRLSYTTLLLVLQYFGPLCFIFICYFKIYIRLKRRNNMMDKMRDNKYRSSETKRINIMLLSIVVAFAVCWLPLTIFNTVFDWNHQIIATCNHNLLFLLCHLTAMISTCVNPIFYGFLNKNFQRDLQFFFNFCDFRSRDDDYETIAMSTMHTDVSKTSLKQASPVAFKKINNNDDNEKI
As to the kind of experiment: Ability to displace [125I]pPYY from AV12 cell line stably transfected with cloned human neuropeptide Y receptor type 1. The experiment is classed as cell-based. The gist of the method:
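Membranes prepared from AV12 cells stably transfected with the human Y1 receptor; test compound displacement of 125I-porcine PYY binding measured, method as previously reported. Ki reported in μM.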

Experiment [2] deals with T1, Neuropeptide Y receptor type 1. The experiment is described as follows: Functional Neuropeptide Y receptor type 1 antagonism was evaluated by its ability to reverse NPY induced inhibition of forskolin-stimulated cyclic AMP production in SK-N-MC cells. The experiment is classed as cell-based. The gist of the method: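 SK-N-MC cells; forskolin-stimulated cyclic AMP production inhibited by NPY, and test compound reversal of this inhibition measured. Ki derived, n = 2–3 determinations.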

The compound `Clc1ccc(OCc2sc3ccccc3c2CCCN2CCCCC2)cc1` came in with a Ki in experiment [1] of 2600 nM.
On the same count and under the same terms, the result for `CN(C)C1CCN(CCc2c(COc3ccc(C#N)cc3Br)sc3ccccc23)CC1` reads 380 nM.
`CN(C)C1CCN(CCc2c(/C=C/c3ccc(Cl)cc3Cl)sc3ccccc23)CC1`: in experiment [1], the affinity, expressed as Ki, was 12400 nM.
On the same count and under the same terms, the result for `CN(C)C1CCN(CCc2c(Cc3ccc(Cl)cc3Cl)sc3ccccc23)CC1` reads 4200 nM.
In turn, `CN(C)C1CCN(CCc2c(COc3ccc(Br)cc3C(F)(F)F)sc3ccccc23)CC1` registered a Ki in experiment [1] of 720 nM.
In experiment [1], `CN(C)C1CCN(CCc2c(/C=N/Nc3ccc(Cl)cc3Cl)sc3ccccc23)CC1` had a Ki of 4500 nM.
The compound `CC(CN1CCC(N(C)C)CC1)c1c(COc2ccc(Cl)cc2Cl)sc2ccccc12` (stereo unspecified) came in with a Ki in experiment [1] of 690 nM.
Turning to `CN(C)C1CCN(CCc2c(COc3ccc(Br)cc3Br)sc3ccccc23)CC1`, in experiment [1], affinity was put at a Ki of 120 nM.
The same measure, in the same setting: the result for `Clc1ccc(OCc2sc3ccccc3c2CN2CCCCC2)cc1` reads 11100 nM.
Same read-out and setting: to `CN(C)C1CCN(CCc2c(COc3c(Br)cc(Br)cc3Br)sc3ccccc23)CC1` belongs 3600 nM.
In experiment [1], `CN(C)C1CCN(CCc2c(COc3ccccc3)sc3ccccc23)CC1` gave an inhibition constant (Ki) of 1260 nM.
In turn, `C=CCc1ccccc1OCc1sc2ccccc2c1CCN1CCC(N(C)C)CC1` registered a Ki in experiment [1] of 980 nM.
Same read-out and setting: the result for `CN(C)C1CCN(CCc2c(COc3ccccc3CO)sc3ccccc23)CC1` reads 450 nM.
As for `COC(c1ccc(Cl)cc1Cl)c1sc2ccccc2c1CCN1CCC(N(C)C)CC1` (stereo unspecified), the Ki in experiment [1] came out at 4000 nM.
In experiment [1], `CN(C)C1CCN(CCc2c(COc3ccccc3Br)sc3ccccc23)CC1` came in with a Ki of 450 nM.
In experiment [1], `CN(C)C1CCN(CCc2c(COc3ccc(-c4ccccc4)cc3)sc3ccccc23)CC1` displayed a Ki of 3700 nM.
With `CN(C)C1CCN(CCc2c(CNc3ccc(Cl)cc3Cl)sc3ccccc23)CC1`, the Ki in experiment [1] was 1700 nM.
The same measure, in the same setting: to `CN(C)C1CCN(CCc2c(COc3ccccc3I)sc3ccccc23)CC1` belongs 380 nM.
In the case of `CN(C)C1CCN(CCc2c(COc3ccc(Br)cc3)sc3ccccc23)CC1`, the Ki in experiment [1] was 160 nM.
Same read-out and setting: to `Cc1cc(C)c(OCc2sc3ccccc3c2CCN2CCC(N(C)C)CC2)c(C)c1` belongs 2420 nM; to `Cc1ccc(OCc2sc3ccccc3c2CCN2CCC(N(C)C)CC2)cc1`, 370 nM.
Compound `CN(C)C1CCN(CCc2c(COc3ccc(C(F)(F)F)cc3)sc3ccccc23)CC1` returned a Ki in experiment [1] of 740 nM.
The compound `CN(C)C1CCN(CCc2c(C(=O)c3ccc(Cl)cc3Cl)sc3ccccc23)CC1` returned a Ki in experiment [1] of 5600 nM.
In turn, `CN(C)C1CCN(CCc2c(C(Oc3ccc(Cl)cc3Cl)c3ccccc3)sc3ccccc23)CC1` (stereo unspecified) displayed a Ki in experiment [1] of 5800 nM.
Take `CN(C)C1CCN(CCc2c(C(O)c3ccc(Cl)cc3Cl)sc3ccccc23)CC1` (stereo unspecified): in experiment [1], the affinity corresponds to a Ki of 3800 nM.
As to `CN(C)C1CCN(CCc2c(/C=N/c3ccc(Cl)cc3Cl)sc3ccccc23)CC1`, in experiment [1], the Ki came to 12600 nM.
Regarding `CNCc1cc(Br)ccc1OCc1sc2ccccc2c1CCN1CCC(N(C)C)CC1`, the Ki in experiment [1] stood at 660 nM.
On to `CN(C)C1CCN(CCc2c(COc3ccc(Cl)cc3)sc3ccccc23)CC1`, for which the Ki in experiment [1] stood at 310 nM.
Still for that read-out and setting: to `CC(Oc1ccc(Cl)cc1Cl)c1sc2ccccc2c1CCN1CCC(N(C)C)CC1` (stereo unspecified) belongs 1700 nM; to `CN(C)Cc1cc(Br)ccc1OCc1sc2ccccc2c1CCN1CCC(N(C)C)CC1`, 2430 nM; to `CN(C)C1CCN(CCc2c(COc3ccc(Br)cc3C#N)sc3ccccc23)CC1`, 13 nM.
With `Cc1cc(Br)ccc1OCc1sc2ccccc2c1CCN1CCC(N(C)C)CC1`, the Ki in experiment [1] came out at 420 nM.
Compound `CN(C)C1CCN(CCc2c(CO)sc3ccccc23)CC1` registered a Ki in experiment [1] of 88000 nM.
`CN(C)C1CCN(CCc2c(COc3ccccc3C=O)sc3ccccc23)CC1` registered a Ki in experiment [1] of 2760 nM.
Same read-out and setting: to `CN(C)C1CCN(CCc2c(COc3ccc(Br)cc3C(N)=O)sc3ccccc23)CC1` belongs 172 nM; to `CN(C)C1CCN(CCc2c(C(C)(C)Oc3ccc(Cl)cc3Cl)sc3ccccc23)CC1`, 12000 nM; to `CN(C)C1CCN(CCc2c(C#Cc3ccc(Cl)cc3Cl)sc3ccccc23)CC1`, 7900 nM.
The same measure, in the same setting: the result for `CN(C)C1CCN(CCc2c(COc3ccc(CO)cc3Br)sc3ccccc23)CC1` reads 190 nM; that for `Clc1ccc(OCc2sc3ccccc3c2CCN2CCCCC2)cc1`, 1900 nM.
On the same count and under the same terms, to `Cc1ccccc1OCc1sc2ccccc2c1CCN1CCC(N(C)C)CC1` belongs 420 nM.
Turning to `CN(C)C1CCN(CCc2c(COc3ccc(Cl)cc3Cl)sc3ccccc23)CC1`, the results for the Ki in experiment [2] and in experiment [1] were 4700 nM and 140 nM, respectively.
In experiment [1], `CN(C)C1CCN(CCc2c(-c3ccc(Cl)cc3Cl)sc3ccccc23)CC1` showed a Ki of 6500 nM.
Take `CN(C)C1CCN(CCc2c(COc3ccc(Br)cc3CO)sc3ccccc23)CC1`: the values for the Ki in experiment [2] and in experiment [1] were 1200 nM and 15 nM, respectively.
Compound `Cc1ccc(OCc2sc3ccccc3c2CCN2CCC(N(C)C)CC2)c(C)c1` came in with a Ki in experiment [1] of 120 nM.
With `CN(C)C1CCN(CCc2c(CCOc3ccc(Cl)cc3Cl)sc3ccccc23)CC1`, the Ki in experiment [1] worked out at 2800 nM.
Take `COCc1cc(Br)ccc1OCc1sc2ccccc2c1CCN1CCC(N(C)C)CC1`: in experiment [1], the Ki was 11 nM.
Take `Cc1ccc(OCc2sc3ccccc3c2CCN2CCC(N(C)C)CC2)c(Br)c1`: the affinity in experiment [1], expressed as Ki, was 78 nM.
In turn, `CN(C)C1CCN(CCc2c(C(=O)Nc3ccc(Cl)cc3Cl)sc3ccccc23)CC1` registered a Ki in experiment [1] of 2300 nM.
The compound `Cc1ccc(OCc2sc3ccccc3c2CCN2CCC(N(C)C)CC2)c(C(C)(C)C)c1` registered an inhibitory constant (Ki) in experiment [1] of 2830 nM.

These data come from ChEMBL document CHEMBL1131936, “Structure-activity relationships of a series of benzothiophene-derived NPY Y1 antagonists: optimization of the C-2 side chain” (Bioorg Med Chem Lett, 1999).
